ChEMBL document CHEMBL2396634, “An effective prodrug strategy to selectively enhance ocular exposure of a cannabinoid receptor (CB1/2) agonist” (J Med Chem, 2013)
In brackets after ≈: the same amount, converted by molar mass.

Key:
[1] = Aqueous solubility of the compound at pH 6.8; type: physicochemical
[2] = AUC in Brown Norway rat iris and ciliary body administered topically after 3 hrs; type: ADME, tissue-based; set-up: time < 3 hr; concentration or dose not given beside the values; conditions: topical or ocular
In short: (§1)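 Adult male Brown Norway rats (200−250 g) received a single topical 4 μL dose of 0.1% solution to each eye (5% cremaphor EL, 0.78% NaCl, 0.1% Na3PO4 in sterile water, pH 6.8). Composite design, three animals per group, sampled at 0.25, 1 and 3 h. Plasma taken by cardiac puncture. Eyes enucleated and PBS-rinsed, tissues dissected and homogenized. Parent drug measured by LC/MS/MS. AUC over 0−3 h.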

[3] = (§2) AUC in Brown Norway rat plasma administered topically after 3 hrs; type: ADME, cell-free; set-up: time < 3 hr; concentration or dose not given beside the values; conditions: Brown Norway, topical or ocular; in short: as §1
Plasma [4] = assay: as §2; type: ADME, cell-free; set-up: time < 3 hr; concentration or dose not given beside the values; conditions: topical_or_ocular, 3 h, BLD = below limit of detection; in short: as §1
[5] = system: Iris and ciliary body (Rattus norvegicus); assay: AUC in Brown Norway rat iris and ciliary body administered topically after 3 hrs; conditions: in vivo, topical_or_ocular, BLD = below limit of detection
Plasma [6] = assay: Drug uptake in Brown Norway rat plasma administered topically after 3 hrs; type: ADME, cell-free; conditions: topical_or_ocular
In short: (§3)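 Abbreviated ocular PK in male Brown Norway rats, 200−250 g. Single topical 4 μL dose per eye of 0.1% solution in 5% cremaphor EL, 0.78% NaCl, 0.1% Na3PO4, water, pH 6.8. Three animals per group, sampled at 0.25, 1 and 3 h. Tissues homogenized in PBS with 10% acetonitrile.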

[7] = Tmax in Brown Norway rat aqueous humor administered topically; type: ADME, tissue-based, Aqueous humor of eyeball; conditions: topical or ocular
In short: (§4)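 Male Brown Norway rats, 200−250 g, dosed once topically with 4 μL of a 0.02% clinical formulation per eye. Composite design with 3 animals per time point. Cornea, aqueous humor, iris/ciliary body and plasma collected at 0 (untreated), 0.083, 0.25, 0.5, 1, 3, 6 and 24 h. Eyes rinsed in PBS after enucleation.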

[8] = Drug uptake in Brown Norway rat iris administered topically after 1 hr; type: ADME, tissue-based; conditions: in vivo, topical_or_ocular; in short: as §3
[9] = Cmax in Brown Norway rat plasma administered topically; type: ADME, cell-free; conditions: topical or ocular; in short: as §4
Cannabinoid receptor 1 = Cannabinoid receptor 1 (Homo sapiens, UniProt P21554); assay: Agonist activity at CB1 receptor (unknown origin)
Cannabinoid receptor 1, sequence (P21554 whole entry): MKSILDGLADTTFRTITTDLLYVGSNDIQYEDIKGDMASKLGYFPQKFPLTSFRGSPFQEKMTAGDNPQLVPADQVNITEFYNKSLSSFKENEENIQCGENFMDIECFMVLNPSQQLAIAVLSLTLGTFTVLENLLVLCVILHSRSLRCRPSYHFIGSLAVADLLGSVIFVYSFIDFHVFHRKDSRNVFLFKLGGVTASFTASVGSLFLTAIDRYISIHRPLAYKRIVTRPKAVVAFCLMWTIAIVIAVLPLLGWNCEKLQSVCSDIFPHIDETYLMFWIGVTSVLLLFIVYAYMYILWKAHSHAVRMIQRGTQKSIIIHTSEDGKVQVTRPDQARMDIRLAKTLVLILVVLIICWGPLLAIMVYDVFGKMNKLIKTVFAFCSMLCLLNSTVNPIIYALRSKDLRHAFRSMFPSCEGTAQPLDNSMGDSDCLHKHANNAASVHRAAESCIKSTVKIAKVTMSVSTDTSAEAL

[10] = Drug uptake in Brown Norway rat cornea administered topically after 3 hrs; type: ADME, tissue-based; conditions: in vivo, topical_or_ocular; in short: as §3
[11] = AUC (0 to last) in Brown Norway rat aqueous humor administered topically; type: ADME; set-up: time 0 - last; conditions: topical or ocular; in short: as §4
[12] = AUC (0 to last) in Brown Norway rat cornea administered topically; type: ADME, tissue-based; set-up: time 0 - last; conditions: topical or ocular; in short: as §4
[13] = Drug uptake in Brown Norway rat iris administered topically after 3 hrs; type: ADME, tissue-based; conditions: in vivo, topical_or_ocular; in short: as §3
[14] = Drug uptake in Brown Norway rat ciliary body administered topically after 3 hrs; type: ADME, tissue-based; conditions: in vivo, topical_or_ocular; in short: as §3
[15] = Cmax in Brown Norway rat cornea administered topically; type: ADME, tissue-based; conditions: topical or ocular; in short: as §4
[16] = Drug uptake in Brown Norway rat aqueous humor administered topically after 3 hrs; type: ADME, tissue-based, Aqueous humor of eyeball; conditions: in vivo, topical_or_ocular; in short: as §3
[17] = Drug uptake in Brown Norway rat ciliary body administered topically after 1 hr; type: ADME, tissue-based; conditions: in vivo, topical_or_ocular; in short: as §3
[18] = Tmax in Brown Norway rat plasma administered topically; type: ADME, cell-free; conditions: topical or ocular; in short: as §4
Cannabinoid receptor 2 = Cannabinoid receptor 2 (Homo sapiens, UniProt P34972); assay: Agonist activity at CB2 receptor (unknown origin)
Cannabinoid receptor 2, sequence (P34972 whole entry): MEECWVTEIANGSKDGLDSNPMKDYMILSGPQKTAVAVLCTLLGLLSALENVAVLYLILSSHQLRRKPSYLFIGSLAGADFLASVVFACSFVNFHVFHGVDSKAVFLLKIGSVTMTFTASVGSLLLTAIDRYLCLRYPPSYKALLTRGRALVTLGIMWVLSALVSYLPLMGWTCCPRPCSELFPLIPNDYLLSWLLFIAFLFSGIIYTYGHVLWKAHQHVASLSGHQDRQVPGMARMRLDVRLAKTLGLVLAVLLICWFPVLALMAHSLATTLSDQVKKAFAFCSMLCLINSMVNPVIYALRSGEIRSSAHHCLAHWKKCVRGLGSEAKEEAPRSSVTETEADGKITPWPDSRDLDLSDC

[19] = Tmax in Brown Norway rat iris administered topically; type: ADME, tissue-based; conditions: topical or ocular; in short: as §4
[20] = Cmax in Brown Norway rat iris administered topically; type: ADME, tissue-based; conditions: topical or ocular; in short: as §4
[21] = Tmax in Brown Norway rat cornea administered topically; type: ADME, tissue-based; conditions: topical or ocular; in short: as §4
[22] = Cmax in Brown Norway rat aqueous humor administered topically; type: ADME, tissue-based, Aqueous humor of eyeball; conditions: topical or ocular; in short: as §4

SMILES	solubility ([1]; buffer)	AUC at 3 h [2] [µM·h]	AUC at 3 h [3] [µM·h]	AUC (Plasma [4])	AUC [5]	further results
CCOC(=O)c1c(C)cc2nc(COC(=O)NCCOC(=O)[C@@H](NC(=O)[C@H](N)C(C)C)C(C)C)n(-c3ccccc3S(=O)(=O)NC)c(=O)c2c1C	soluble					
CCOC(=O)c1c(C)cc2nc(COC(=O)NCCOP(=O)(O)O)n(-c3ccccc3S(=O)(=O)NC)c(=O)c2c1C	soluble	0.017	0.01			
CCOC(=O)c1c(C)cc2nc(COC(=O)NCCOC(=O)CN)n(-c3ccccc3S(=O)(=O)NC)c(=O)c2c1C	soluble	0.0174	0.0039			
CCOC(=O)c1c(C)cc2nc(COC(=O)NCCOC(=O)CCN)n(-c3ccccc3S(=O)(=O)NC)c(=O)c2c1C	soluble			BLD	BLD	
CCOC(=O)c1c(C)cc2nc(COC(=O)NCCOC(=O)C3CCCCN3)n(-c3ccccc3S(=O)(=O)NC)c(=O)c2c1C (stereo not drawn)	soluble	0.0367	0.0118			
CCOC(=O)c1c(C)cc2nc(COC(=O)NCCOC(=O)CN3CCCCC3)n(-c3ccccc3S(=O)(=O)NC)c(=O)c2c1C	soluble	0.321		BLD		
CCOC(=O)c1c(C)cc2nc(COC(=O)NCCOC(=O)c3cn4ccccc4n3)n(-c3ccccc3S(=O)(=O)NC)c(=O)c2c1C	soluble			BLD	BLD	
CCOC(=O)c1c(C)cc2nc(COC(=O)NCCOC(=O)c3cccnc3)n(-c3ccccc3S(=O)(=O)NC)c(=O)c2c1C	soluble	0.213		BLD		
CCOC(=O)c1c(C)cc2nc(COC(=O)NCCOC(=O)[C@H](N)c3ccccc3Cl)n(-c3ccccc3S(=O)(=O)NC)c(=O)c2c1C	soluble		0.0036		BLD	
CCOC(=O)c1c(C)cc2nc(COC(=O)NCCOC(=O)[C@@H](N)C(C)C)n(-c3ccccc3S(=O)(=O)NC)c(=O)c2c1C	soluble	0.04	0.02			
CCOC(=O)c1c(C)cc2nc(COC(=O)NCCOC(=O)[C@H](NC(=O)[C@@H](N)C(C)C)C(C)C)n(-c3ccccc3S(=O)(=O)NC)c(=O)c2c1C	soluble	0.104		BLD		
CCOC(=O)c1c(C)cc2nc(COC(=O)NCCO)n(-c3ccccc3S(=O)(=O)NC)c(=O)c2c1C [SAD448]			0.014		BLD	Drug uptake (Plasma [6]): Not Active; Tmax [7]: 4.98 min; Drug uptake [8]: Not Active; Cmax [9]: 9 nM; IC50 (Cannabinoid receptor 1): 94 nM; Drug uptake [10]: Not Active; AUC(0-t) [11]: 0.05 µM·h; AUC(0-t) [12]: 0.043 µM·h; solubility ([1]; aqueous medium, read-out: solubility): 340 µM (≈ 181 µg/mL); Drug uptake [13]: Not Active; Drug uptake [14]: Not Active; Cmax [15]: 50 nM; Drug uptake [16]: Not Active; Drug uptake [17]: Not Active; Tmax [18]: 4.98 min; IC50 (Cannabinoid receptor 2): 3.5 nM; Tmax [19]: 4.98 min; Cmax [20]: 18 nM; Tmax [21]: 4.98 min; Cmax [22]: 82 nM
